The values below come from ChEMBL document CHEMBL1153179, “Optimization of orally bioavailable alkyl amine renin inhibitors” (Bioorg Med Chem Lett, 2010).

SMILES strings stand for the structures. Calls of active or inactive are those of the source. No cut-off for these calls is given here.

Data set [1] has as its target T1, Renin (Homo sapiens, UniProt P00797).
T1 sequence (P00797 whole entry): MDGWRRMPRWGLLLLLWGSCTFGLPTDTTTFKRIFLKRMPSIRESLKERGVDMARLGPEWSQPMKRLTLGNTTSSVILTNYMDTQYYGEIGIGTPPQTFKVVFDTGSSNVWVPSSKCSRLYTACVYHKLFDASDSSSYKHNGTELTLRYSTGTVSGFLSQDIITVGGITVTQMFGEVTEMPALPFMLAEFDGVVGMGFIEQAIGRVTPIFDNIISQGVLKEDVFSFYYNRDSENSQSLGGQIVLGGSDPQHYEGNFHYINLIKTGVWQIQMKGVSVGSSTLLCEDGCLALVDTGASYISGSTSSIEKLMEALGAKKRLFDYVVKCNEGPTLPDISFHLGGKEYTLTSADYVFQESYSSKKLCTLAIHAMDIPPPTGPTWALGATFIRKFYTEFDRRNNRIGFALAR
Kind of data set: Inhibition of human recombinant renin assessed as decrease in plasma renin activity by competitive radioimmunoassay in presence of human plasma.

In data set [2] the target is T1, Renin. Kind of data set: Inhibition of trypsin-activated human recombinant renin.
Data set [3] in a line: Volume of distribution at steady state in cynomolgus monkey at 1 mg/kg, iv or 2 mg/kg, po. The following applies: in vivo, read-out: VDss. Type of data set: ADME, organism-based, Macaca fascicularis.
Data set [4] in a line: Clearance in cynomolgus monkey at 1 mg/kg, iv. Further details: dose 1 mg/kg, route intravenous. Type of data set: ADME, organism-based, Macaca fascicularis. The following applies: in vivo.
Data set [5] is described as follows: Oral bioavailability in cynomolgus monkey at 2 mg/kg. The following applies: in vivo. Type of data set: ADME, organism-based, Macaca fascicularis.
A short description of data set [6]: Cmax in cynomolgus monkey at 2 mg/kg, po. In kind it is ADME, organism-based, Macaca fascicularis. Also on record: dose 2 mg/kg, route oral. The conditions noted are these: in vivo.
Data set [7] is described as follows: AUC (0 to 32 hrs) in cynomolgus monkey at 2 mg/kg, po. Type of data set: ADME, organism-based, Macaca fascicularis. Further details: time < 32 hr, dose 2 mg/kg, route oral. The conditions noted are these: plasma.
Data set [8] in a line: Tmax in cynomolgus monkey at 2 mg/kg, po. Further details: dose 2 mg/kg, route oral. Type of data set: ADME, organism-based, Macaca fascicularis. The conditions noted are these: in vivo.
Data set [9] is described as follows: (§1) AUC (0 to t) in rat at 10 mg/kg, po. Type of data set: ADME, organism-based, Plasma. Further details: dose 10 mg/kg, route oral. The following applies: plasma.
The nature of data set [10]: Half life in cynomolgus monkey at 2 mg/kg, po. The conditions noted are these: in vivo. Also on record: dose 2 mg/kg, route oral. Type of data set: ADME, organism-based, Macaca fascicularis.
Data set [11] in a line: (§2) Oral bioavailability in rat at 10 mg/kg. In kind it is ADME, organism-based. The conditions noted are these: in vivo.
Data set [12] is described as follows: Volume of distribution at steady state in rat at 10 mg/kg, po or 2 mg/kg, iv. In kind it is ADME, organism-based. The following applies: in vivo, read-out: Vdss.
The nature of data set [13]: Half life in rat at 10 mg/kg, po. The following applies: in vivo. In kind it is ADME, organism-based. Further details: dose 10 mg/kg, route oral.
The nature of data set [14]: Clearance in rat at 2 mg/kg, iv. In kind it is ADME, organism-based. Further details: dose 2 mg/kg, route intravenous. The conditions noted are these: in vivo.
Data set [15] can be described thus: Tmax in rat at 10 mg/kg, po. In kind it is ADME, organism-based. The following applies: in vivo. Also on record: dose 10 mg/kg, route oral.
The nature of data set [16]: Cmax in rat at 10 mg/kg, po. Type of data set: ADME, organism-based. Also on record: dose 10 mg/kg, route oral. The following applies: in vivo.
The subject of data set [17] is Rattus norvegicus. Kind of data set: Reduction in mean blood pressure in double transgenic rat model of hypertension at 10 mg/kg, po after 24 hrs. Type of data set: functional, organism-based. Also on record: dose 10 mg/kg. The method in brief: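 Double transgenic rats expressing human renin and human angiotensinogen (dTGR) given a single 10 mg/kg oral dose; mean arterial pressure followed over 24 h against vehicle-treated animals, with statistical significance assessed.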

Data set [18] in a line: AUC (0 to t) in cynomolgus monkey at 2 mg/kg, po. The following applies: plasma. Type of data set: ADME, organism-based, Macaca fascicularis. Further details: dose 2 mg/kg, route oral.
In data set [19] the test system is Rattus norvegicus. The description is as §2. In kind it is ADME, organism-based. The conditions noted are these: in vivo.
Data set [20] relates to Rattus norvegicus. Described as §1. In kind it is ADME, organism-based, Plasma. Further details: dose 10 mg/kg, route oral. The conditions noted are these: in vivo.

On to `CNC[C@H](CC1CCCCC1)NC(=O)N1CCC[C@@H]([C@@H](OCCNC(=O)OC)c2ccc(F)c(F)c2)C1`, for which the IC50 in data set [1] was found to be 16.6 nM; in data set [2], 2.5 nM.
As to `CNC[C@H](CC1CCCCC1)NC(=O)N1CCC[C@@H]([C@@](O)(CCCNS(N)(=O)=O)c2cccc(Cl)c2)C1`, the concentration for half-maximal inhibition (IC50) in data set [1] was found to be 297 nM; in data set [2], 46 nM.
For `CNC[C@H](CC1CCCCC1)NC(=O)N1CCC[C@@H]([C@@](O)(CCCCOC)c2cccc(Cl)c2)C1`, the Vd in data set [3] stood at 6.1 L/kg. The compound further had a clearance in data set [4] of 5.2 mL/min/kg. Besides, in [5], the bioavailability was 16%. Moreover, the Cmax in data set [6] is 116 ng/mL. This compound registered an AUC(0-t) at 32 h in data set [7] of 615 ng·h/mL. The Tmax in data set [8] was found to be 2.7 h. The compound further yielded an AUC(0-t) in data set [9] of 472 ng·h/mL. The compound further had a half-life in [10] of 900 min.
As for `COC(=O)NCCO[C@@H](c1cccc(Cl)c1)[C@@H]1CCCN(C(=O)N[C@H](CN)CC2CCCCC2)C1`, the IC50 was found to be 2.6 nM in data set [1] and 0.48 nM in data set [2]. In [11], the bioavailability was 7.2%. Besides, in data set [12], the Vd was 51 L/kg. Besides, the AUC(0-t) in data set [9] worked out at 201 ng·h/mL. This compound also showed a half-life in data set [13] of 468 min. The same compound yielded a clearance in data set [14] of 53 mL/min/kg. The time of peak concentration (Tmax) in data set [15] is 4 h. The same compound came in with a Cmax in [16] of 63 ng/mL.
As to `COCCCOc1cc(C[C@@H](C[C@H](N)[C@@H](O)C[C@H](C(=O)NCC(C)(C)C(N)=O)C(C)C)C(C)C)ccc1OC`, the clearance in data set [4] came out at 2.5 mL/min/kg. In [5], the bioavailability was found to be 1.4%. In data set [17], the result was Active. Besides, the peak level in data set [6] (Cmax) was 29.5 ng/mL. Moreover, the Tmax in data set [8] came to 1.3 h. The values for the exposure AUC(0-t) in [9] and in data set [18] were 21 ng·h/mL and 154 ng·h/mL, respectively. The values for the half-life in [10] and in data set [13] were 588 min and 810 min, respectively.
`CNC[C@H](CC1CCCCC1)NC(=O)N1CCC[C@@H]([C@@](O)(CCCNC(=O)C2CC2)c2cccc(Cl)c2)C1`: the IC50 in data set [1] was determined as 79 nM; in data set [2], 17 nM.
In the same order, the values of `CNC[C@H](CC1CCCCC1)NC(=O)N1CCC[C@@H]([C@@H](OCCNC(=O)OC)c2cc(Cl)ccc2F)C1` are 2.1 nM and 0.62 nM.
Take `CNC[C@H](CC1CCCCC1)NC(=O)N1CCC[C@@H]([C@@H](OCCNC(=O)OC)c2cccc(C)c2)C1`: the IC50 in data set [1] stood at 4 nM; in data set [2] it was 0.47 nM.
In the case of `CNC[C@H](CC1CCCCC1)NC(=O)N1CCC[C@@H]([C@@](O)(CCCNC(=O)N(C)C)c2cccc(Cl)c2)C1`, the concentration for half-maximal inhibition (IC50) in [2] stood at 2260 nM.
For `CNC[C@H](CC1CCCCC1)NC(=O)N1CCC[C@@H]([C@@H](OCCNC(=O)OC)c2cc(F)cc(F)c2)C1`, the IC50 came out at 1.2 nM in [1] and 0.23 nM in data set [2].
Regarding `CNC[C@H](CC1CCCCC1)NC(=O)N1CCC[C@@H]([C@@](O)(CCCNC(N)=O)c2cccc(Cl)c2)C1`, the half-inhibitory concentration (IC50) worked out at 200 nM in data set [1] and 31 nM in data set [2].
In the same order, the values of `CNC[C@H](CC1CCCCC1)NC(=O)N1CCC[C@@H]([C@@H](OCCNC(=O)OC)c2cccc(F)c2F)C1` are 6.2 nM and 1.7 nM.
As to `CNC[C@H](CC1CCCCC1)NC(=O)N1CCC[C@@H]([C@@H](OCCNC(=O)OC)c2cc(F)cc(Cl)c2)C1`, the IC50 came to 1.5 nM in data set [1] and 0.52 nM in data set [2]. Besides, the F in [19] is 13.1%. Besides, the Vd in [12] turned out to be 38 L/kg. The compound also returned an AUC in data set [20] of 166 ng·h/mL. Further, in [13], the half-life is 432 min. The Tmax in [15] was 4 h. This compound yielded a Cmax in [16] of 54 ng/mL.
Regarding `CCCC(=O)NCCC[C@@](O)(c1cccc(Cl)c1)[C@@H]1CCCN(C(=O)N[C@H](CNC)CC2CCCCC2)C1`, in data set [2], the IC50 was found to be 57 nM.
